Where “and” joins values, the source holds several entries; their conditions need not be identical. Equal entries are not always repeated. Where two headings read alike, the source gives them in different places.
What was measured:
[1] = Pharmacokinetics of C2E2 in beagle dogs; assay type: in vivo
Outline: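 Dogs were 8–10 months old and weighed 10.1–12.0 kg. They were fasted overnight and dosed by gavage (12.05 mg mL-1 solution), with food returned about 2 h later. Jugular blood was drawn pre-dose and at 0.5–24 h into fluoride/oxalate tubes. Plasma was acidified with 20% formic acid and stored at –80 °C. Analysis was by LC/MS/MS with ^13C internal standards; the acid metabolite was measured as its Fe(III) complex in negative-ion mode. Data were fitted to a two-compartment model.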

[2] = Competitive binding of ^241Am in human plasma; settings: for EC50 / EC90 / logistic equation parameter a (slope) / logistic equation parameter b (inflection point) / logistic equation parameter c (asymptote, fraction of bound ^241Am): human plasma, 3 nM ^241Am nitrate, 37°C; for logistic equation parameter a (slope) / logistic equation parameter b (inflection point) / logistic equation parameter c (asymptote, fraction of bound ^241Am): estimate ± 95% conf. interval
Outline: (§1)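 Ligand stocks were in 10 mM sodium phosphate, pH 7.4, and added to plasma at 0.5–750 µM final, with ^241Am nitrate (stock in 1 M HCl). Samples were incubated at 37°C with mild agitation, then protein-bound Am was removed on a 3K ultrafilter (14,000×g, 30 min). Ligand-bound and cationic Am in the filtrate were separated on strong cation-exchange spin columns, and each fraction was gamma-counted (40–80 keV). Bound fraction was fitted against log concentration by logistic Gauss-Newton regression, and EC50 was taken at half of the asymptote.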

[3] = Competitive binding of ^241Am in rat plasma; settings: 3 nM ^241Am nitrate, 37°C; for logistic equation parameter a (slope) / logistic equation parameter b (inflection point) / logistic equation parameter c (asymptote, fraction of bound ^241Am): estimate ± 95% conf. interval
Outline: as §1

[4] = Solvent extraction study of the Am; assay type: binding; settings: for calculated formation constant (log K) of the ^241Am-ligand complex: calculated from lg β^cond and pKa values; for conditional stability constant (lg β^cond) of the ^241Am complex: pH 1.3, I = 0.1 M NaCl, 25°C, 0.1 M HDEHP in dodecane
Outline: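 Tracer ^241Am (16.7 MBq L-1) was partitioned between the organic and aqueous phases, with ligand at 0.05–100 µM in the aqueous phase. Samples were vortexed, shaken for 60 min, and centrifuged (10,000×g, 10 min). Both phases were gamma-counted (40–80 keV window), in triplicate. D0 came from a ligand-free aqueous phase. lg β^cond was obtained from a linear fit of […] against ligand concentration, and formation constants were then derived using the pKa values.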

[5] = Competitive binding of ^241Am in beagle plasma; settings: 3 nM ^241Am nitrate, 37°C; for logistic equation parameter a (slope) / logistic equation parameter b (inflection point) / logistic equation parameter c (asymptote, fraction of bound ^241Am): estimate ± 95% conf. interval
Outline: as §1

Ionization = assay type: physicochemical; settings: 5 mM ligand in 0.15 M KCl
Outline: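 The free ligand was titrated with acid and then with base. After each addition it was equilibrated for 30 s, and pH was then read on a glass electrode with an Ag/AgCl reference. Ligand integrity was checked afterwards by HPLC with charged aerosol detection. Constants were calculated from three replicates.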

[6] = assay type: in vivo, beagle; settings: beagles, 100 mg kg^−1 oral C2E2
[7] = cited from earlier work; for stability constant (log K) of the americium complex: ref Ansoborlo et al., 2007
[8] = oral; ref Volf, 1984; cited from earlier work
[9] = ref Martell, 1982; cited from earlier work
[10] = reported for DTPA; cited from earlier work
[11] = 100 mg kg^−1 oral, two-compartment model

| Compound | EC50 [2] | EC90 [2] | logistic equation parameter a (slope) [2] | logistic equation parameter b (inflection point) [2] | logistic equation parameter c (asymptote, fraction of bound ^241Am) [2] | EC50 [3] | EC90 [3] | logistic equation parameter a (slope) [3] | logistic equation parameter b (inflection point) [3] | logistic equation parameter c (asymptote, fraction of bound ^241Am) [3] | calculated formation constant (log K) of the ^241Am-ligand complex [4] | conditional stability constant (lg β^cond) of the ^241Am complex [4] | EC50 [5] | EC90 [5] | logistic equation parameter a (slope) [5] | logistic equation parameter b (inflection point) [5] | logistic equation parameter c (asymptote, fraction of bound ^241Am) [5] | pKa1 (Ionization) | pKa2 (Ionization) | pKa3 (Ionization) | further results |
| --- | --- | --- | --- | --- | --- | --- | --- | --- | --- | --- | --- | --- | --- | --- | --- | --- | --- | --- | --- | --- | --- |
| CCOC(=O)CN(CCN(CCN(CC(=O)O)CC(=O)OCC)CC(=O)O)CC(=O)O [C2E2, DTPA diethyl ester] | 8.87 µM | 18.4 µM | 0.23 ± 0.04 | 8.87 ± 0.80 | 60.29 ± 1.25 | 46.2 µM | 101 µM | 0.04 ± 0.00 | 46.17 ± 3.43 | 54.62 ± 1.58 | 19.6 and 19.6 ± 0.2 | 1.36 | 4.91 µM | 10.8 µM | 0.37 ± 0.02 | 4.91 ± 0.18 | 64.79 ± 0.50 | 9.40 ± 0.02 | 4.68 ± 0.02 | 3.52 ± 0.03 | fraction of the absorbed dose metabolized to C2E1 or DTPA ([1]; 100 mg kg^−1 oral): ~ 2%; difference between AUC0–24 of males and females ([1]; 100 mg kg^−1 oral, two males and two females): no significant difference; elimination half-life from the first compartment [1, 11]: 0.69 h; elimination half-life from the second compartment [1, 11]: 6.66 h; time to peak plasma concentration after administration ([1]; single 100 mg kg^−1 oral gavage): 1 h; difference between concentration required for chelation in humans and dogs ([2]; human vs dog plasma): less than 2 fold; difference between concentration required for chelation in humans and rats ([2]; human vs rat plasma): greater than 5 fold; stability of the ^241Am complex lower than that of the DTPA-^241Am complex [4]: 6 log units; strength of americium binding relative to the strongest ligand in the plasma ([4]; compared with the americium-transferrin complex): nine orders of magnitude higher; pKa4 (Ionization): 1.87 ± 0.05; pKa5 (Ionization): 1.76 ± 0.05; pKa6 (Ionization): 1.45 ± 0.09; time plasma concentration is above the 50% maximal binding threshold [6]: 4.7 h |
| O=C(O)CC(O)(CC(=O)O)C(=O)O [citrate] | – | – | – | – | – | – | – | – | – | – | – | – | – | – | – | – | – | – | – | – | stability constant (log K) of the americium complex [7]: 8.6 |
| O=C(O)CN(CCN(CC(=O)O)CC(=O)O)CCN(CC(=O)O)CC(=O)O [DTPA, Diethylenetriaminepentaacetic acid, reference compound] | 2.82 µM | 5.05 µM | 0.98 ± 0.13 | 2.82 ± 0.30 | 55.88 ± 1.40 | 5.36 µM | 12.4 µM | 0.31 ± 0.03 | 5.36 ± 0.43 | 35.69 ± 0.85 | 25.4 ± 0.3 | 2.70 | 1.08 µM | 2.25 µM | 1.87 ± 0.69 | 1.08 ± 0.18 | 54.75 ± 2.16 | – | – | – | bioavailability [8]: ~ 3%; stability constant (log K) with iron [9]: 28.0; pKa1 [10]: 10.51 ± 0.01; pKa2 [10]: 8.54 ± 0.02; pKa3 [10]: 4.31 ± 0.02; pKa4 [10]: 2.55 ± 0.05; pKa5 [10]: 1.80 ± 0.05; pKa6 [10]: 1.60 ± 0.15; pKa7 [10]: 1.45 ± 0.15 |
| CCOC(=O)CN(CCN(CCN(CC(=O)O)CC(=O)O)CC(=O)O)CC(=O)O [C2E1, monoethyl ester of DTPA] | 5.26 µM | 19 µM | 0.16 ± 0.03 | 5.26 ± 0.74 | 55.22 ± 1.06 | 25.5 µM | 60.1 µM | 0.06 ± 0.01 | 25.50 ± 3.36 | 45.74 ± 1.51 | 21.7 ± 0.5 | 2.46 | 2.02 µM | 5.87 µM | 0.57 ± 0.13 | 2.02 ± 0.38 | 61.69 ± 1.4 | 9.63 ± 0.03 | 6.35 ± 0.38 | 2.99 ± 0.05 | pKa4 (Ionization): 1.72 ± 1.5; pKa5 (Ionization): 1.18 ± 0.45; pKa6 (Ionization): < 1.5; pKa7 (Ionization): < 1.5 |
| transferrin: plasma protein that binds about 30% of the total ^241Am | – | – | – | – | – | – | – | – | – | – | – | – | – | – | – | – | – | – | – | – | stability constant (log K) of the americium complex [7]: 10.4 |
| O=[N+]([O-])O [nitrate] | – | – | – | – | – | – | – | – | – | – | – | – | – | – | – | – | – | – | – | – | affinity for americium (log K) ([7]; ref Silva and OECD Nuclear Energy Agency., 1995): 1.3 |
